Experimental data from ChEMBL document CHEMBL3526049 (Drug Metab Dispos, 2012).

Assays:
[1] = system: Brain; experiment: Drug uptake in MDR1A knockout Sprague-Dawley rat brain at 1 mg/kg, iv; type: ADME, organism-based; parameters: dose 1 mg/kg, route intravenous; conditions: in vivo
[2] = system: Liver; experiment: Drug uptake in MDR1A knockout Sprague-Dawley rat liver at 1 mg/kg, iv; type: ADME, organism-based; parameters: dose 1 mg/kg, route intravenous; conditions: in vivo
[3] = system: Kidney; experiment: Drug uptake in MDR1A knockout Sprague-Dawley rat kidney at 1 mg/kg, iv; type: ADME, organism-based; parameters: dose 1 mg/kg, route intravenous; conditions: in vivo
[4] = system: Brain; experiment: Drug uptake in BCRP knockout Sprague-Dawley rat brain at 1 mg/kg, iv; type: ADME, organism-based; parameters: dose 1 mg/kg, route intravenous; conditions: in vivo
[5] = system: Liver; experiment: Drug uptake in BCRP knockout Sprague-Dawley rat liver at 1 mg/kg, iv; type: ADME, organism-based; parameters: dose 1 mg/kg, route intravenous; conditions: in vivo
[6] = system: Kidney; experiment: Drug uptake in BCRP knockout Sprague-Dawley rat kidney at 1 mg/kg, iv; type: ADME, organism-based; parameters: dose 1 mg/kg, route intravenous; conditions: in vivo
[7] = Drug excretion in bile duct-cannulated BCRP knockout Sprague-Dawley rat bile at 1 mg/kg, iv up to 24 hrs; type: ADME, organism-based; parameters: dose 1 mg/kg, route intravenous; conditions: read-out: Drug excretion
In short: (§1)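 Male Sprague-Dawley rats with bile-duct and femoral cannulation, housed in metabolism cages. Given an IV bolus of 1 mg/kg in 2 ml/kg 50% Cremophor EL in ethanol. Urine, bile and feces collected in toto 0–24 h, with cage wash at 24 h. Amounts quantified by LC-MS/MS and expressed as % of dose; n=6–12.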

[8] = Drug excretion in bile duct-cannulated MRP2 knockout Sprague-Dawley rat bile at 1 mg/kg, iv up to 24 hrs; type: ADME, organism-based; parameters: dose 1 mg/kg, route intravenous; conditions: read-out: Drug excretion; in short: as §1
[9] = Drug excretion in bile duct-cannulated wild-type Sprague-Dawley rat urine at 1 mg/kg, iv up to 24 hrs; type: ADME, organism-based; parameters: dose 1 mg/kg, route intravenous; conditions: read-out: Drug excretion; in short: as §1
[10] = Drug excretion in bile duct-cannulated MDR1A knockout Sprague-Dawley rat urine at 1 mg/kg, iv up to 24 hrs; type: ADME, organism-based; parameters: dose 1 mg/kg, route intravenous; conditions: read-out: Drug excretion
In short: (§2)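 Male Sprague-Dawley Mdr1a knockout rats with bile duct and femoral cannulas, housed in metabolism cages. […] Urine, bile and feces were collected in total over 0–24 h, and cage wash was taken at 24 h.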

[11] = Drug excretion in bile duct-cannulated BCRP knockout Sprague-Dawley rat urine at 1 mg/kg, iv up to 24 hrs; type: ADME, organism-based; parameters: dose 1 mg/kg, route intravenous; conditions: read-out: Drug excretion; in short: as §1
[12] = Drug excretion in bile duct-cannulated MRP2 knockout Sprague-Dawley rat urine at 1 mg/kg, iv up to 24 hrs; type: ADME, organism-based; parameters: dose 1 mg/kg, route intravenous; conditions: read-out: Drug excretion; in short: as §1
[13] = Drug excretion in bile duct-cannulated MDR1A knockout Sprague-Dawley rat bile at 1 mg/kg, iv up to 24 hrs; type: ADME, organism-based; parameters: dose 1 mg/kg, route intravenous; conditions: read-out: Drug excretion; in short: as §2
[14] = Volume of distribution at steady state in MDR1A knockout Sprague-Dawley rat at 1 mg/kg, iv by LC-MS/MS analysis; type: ADME, organism-based; parameters: dose 1 mg/kg, route intravenous; conditions: in vivo, read-out: Vdss
In short: (§3)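 Male Sprague-Dawley rats (knockout or wild type matched for age and weight), femoral artery and vein cannulated, at least 2 days recovery. Crossover design: IV bolus 1 mg/kg on day 0 (saline with 0.2 M equivalents HCl), oral gavage 10 mg/kg on day 3 (water with 0.2 M equivalents HCl). Arterial plasma sampled to 24 h (Mdr1a oral arm to 4 h). Analysed by LC-MS/MS and noncompartmental analysis.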

[15] = Volume of distribution at steady state in wild-type Sprague-Dawley rat at 1 mg/kg, iv by LC-MS/MS analysis; type: ADME, organism-based; parameters: dose 1 mg/kg, route intravenous; conditions: in vivo, read-out: Vdss; in short: as §3
[16] = Volume of distribution at steady state in BCRP knockout Sprague-Dawley rat at 1 mg/kg, iv by LC-MS/MS analysis; type: ADME, organism-based; parameters: dose 1 mg/kg, route intravenous; conditions: in vivo, read-out: Vdss; in short: as §3
[17] = system: Rattus norvegicus; experiment: Clearance in MRP2 knockout Sprague-Dawley rat at 1 mg/kg, iv by LC-MS/MS analysis; conditions: in vivo
[18] = Clearance in BCRP knockout Sprague-Dawley rat at 1 mg/kg, iv by LC-MS/MS analysis; conditions: in vivo
[19] = Clearance in MDR1A knockout Sprague-Dawley rat at 1 mg/kg, iv by LC-MS/MS analysis; conditions: in vivo
[20] = Clearance in wild-type Sprague-Dawley rat at 1 mg/kg, iv by LC-MS/MS analysis; conditions: in vivo
[21] = AUC (infinity) in wild-type Sprague-Dawley rat at 1 mg/kg, iv by LC-MS/MS analysis; type: ADME, organism-based; parameters: time infinity, dose 1 mg/kg, route intravenous; conditions: plasma
[22] = AUC (infinity) in MDR1A knockout Sprague-Dawley rat at 1 mg/kg, iv by LC-MS/MS analysis; type: ADME, organism-based; parameters: time infinity, dose 1 mg/kg, route intravenous; conditions: plasma
[23] = AUC (infinity) in BCRP knockout Sprague-Dawley rat at 1 mg/kg, iv by LC-MS/MS analysis; type: ADME, organism-based; parameters: time infinity, dose 1 mg/kg, route intravenous; conditions: plasma
[24] = system: Rattus norvegicus; experiment: AUC (infinity) in MRP2 knockout Sprague-Dawley rat at 1 mg/kg, iv by LC-MS/MS analysis; type: ADME, organism-based, Plasma; parameters: time infinity, dose 1 mg/kg, route intravenous; conditions: in vivo
[25] = Half life in wild-type Sprague-Dawley rat at 1 mg/kg, iv by LC-MS/MS analysis; type: ADME, organism-based; parameters: dose 1 mg/kg, route intravenous; conditions: in vivo; in short: as §3
[26] = Half life in MDR1A knockout Sprague-Dawley rat at 1 mg/kg, iv by LC-MS/MS analysis; type: ADME, organism-based; parameters: dose 1 mg/kg, route intravenous; conditions: in vivo; in short: as §3
[27] = Half life in BCRP knockout Sprague-Dawley rat at 1 mg/kg, iv by LC-MS/MS analysis; type: ADME, organism-based; parameters: dose 1 mg/kg, route intravenous; conditions: in vivo; in short: as §3

CC(=O)O[C@H]1C(=O)[C@@]2(C)[C@H]([C@H](OC(=O)c3ccccc3)[C@]3(O)C[C@H](OC(=O)[C@H](O)[C@@H](NC(=O)c4ccccc4)c4ccccc4)C(C)=C1C3(C)C)[C@]1(OC(C)=O)CO[C@@H]1C[C@@H]2O [PACLITAXEL]
Drug uptake [1]: Active
Drug uptake [2]: Active
Drug uptake [3]: Active
Drug uptake [4]: Active
Drug uptake [5]: Active
Drug uptake [6]: Active
dose excreted at 24 h [7]: 0.1%
dose excreted at 24 h [8]: 0.2%
dose excreted at 24 h [9]: 3.1%
dose excreted at 24 h [10]: 0.14%
dose excreted at 24 h [11]: 2%
dose excreted at 24 h [12]: 4.5%
dose excreted at 24 h [13]: 0%
Vd [14]: 38.1 L/kg
Vd [15]: 30.3 L/kg
Vd [16]: 29.1 L/kg
CL [17]: 152 mL/min/kg
clearance [18]: 102 mL/min/kg
clearance [19]: 66.7 mL/min/kg
clearance [20]: 112 mL/min/kg
AUC(0-inf) [21]: 172 ng·h/mL
AUC(0-inf) [22]: 303 ng·h/mL
AUC(0-inf) [23]: 171 ng·h/mL
AUC [24]: 375 ng·h/mL
half-life [25]: 7.2 h
half-life [26]: 12.2 h
half-life [27]: 6.4 h
